Measurements collected from several papers.
Compare with care: the assays were run in different laboratories.
Tspo: Translocator protein (Tspo, Rattus norvegicus, UniProt P16257)
HRH2: Histamine H2 receptor (HRH2, Homo sapiens, UniProt P25021)
ADRA1A: Alpha-1A adrenergic receptor (ADRA1A, Homo sapiens, UniProt P35348)

SMILES | target | observed | mode | technique | setting | Ki [nM]
CNc1nc(C#Cc2ccc(Cl)s2)nc2c1ncn2[C@@H]1O[C@H](C(=O)OC)[C@@H](O)[C@H]1O | Tspo | ligand displacement | – | radioligand | – | > 10000
O=C(c1cccc(/N=N/c2cccc(OCCCN3CCCCC3)c2)c1)N1CCCC1 | HRH2 | ligand displacement | – | radioligand | – | > 10000
CNc1nc2cc(OCCCCN3CCC(c4cccc(Cl)c4Cl)CC3)ccc2s1 | HRH2 | ligand displacement | – | radioligand | – | 330
Cc1c(C)c2c(c(C)c1O)CCC(C)(COc1ccc(CC3SC(=O)NC3=O)cc1)O2 (stereo not shown) | Peroxisome proliferator-activated receptor delta (PPARD, Homo sapiens, UniProt Q03181) | cell-free assay | – | – | – | 26200
O=C1c2ccccc2CCN1CCCCN1CCN(c2cccc(Cl)c2Cl)CC1 | ADRA1A | ligand displacement | – | radioligand | – | 117
OCCCN1CC[C@@H]2C[C@H]1c1cc(-c3ccc(C(F)(F)F)cc3)ccc12 | ADRA1A | ligand displacement | – | radioligand | – | 1990
CNC(=O)[C@@]12C[C@@H]1[C@@H](n1cnc3c(NC)nc(C#Cc4ccc(F)c(F)c4)nc31)[C@H](O)[C@@H]2O | Tspo | ligand displacement | – | radioligand | – | > 10000
CC(C)c1nc2cc(OCCCCN3CCN(c4cccc5c4OCCO5)CC3)ccc2s1 | HRH2 | ligand displacement | – | radioligand | – | 240
O=C1c2ccccc2CCN1CCCCN1CCN(c2ccccn2)CC1 | ADRA1A | ligand displacement | – | radioligand | – | 555
CNC(=O)[C@@]12C[C@@H]1[C@@H](n1cnc3c(NC)nc(C#Cc4ccccc4Cl)nc31)[C@H](O)[C@@H]2O | Tspo | ligand displacement | – | radioligand | – | > 10000
C[C@H]1Oc2cc(cnc2N)-c2c(nn(C)c2C#N)CN(C)C(=O)c2ccc(F)cc21 | Focal adhesion kinase 1 (PTK2, Homo sapiens, UniProt Q05397) | cell-free assay | – | – | lysate | 10.3
O=C(O)c1cc(O)c2c(c1)C(=O)c1cc(O)cc(O)c1C2=O | Amine oxidase [flavin-containing] A (MAOA, Homo sapiens, UniProt P21397) | enzyme activity | inhibitor | – | – | 38600
O[C@@H]1[C@H](O)[C@@H]2C[C@@H]2[C@H]1n1cnc2c(NCc3cccc(Cl)c3)ncnc21 | Tspo | ligand displacement | – | radioligand | – | > 10000
Oc1cccc(Nc2nc(-c3ccc(F)cc3F)cs2)c1 | Kappa-type opioid receptor (Oprk1, Rattus norvegicus, UniProt P34975) | cell-free assay | – | radioligand | – | 2200
CNC(=O)[C@@]12C[C@@H]1[C@@H](n1cnc3c(NC)nc(C#Cc4ccc(Br)s4)nc31)[C@H](O)[C@@H]2O | Tspo | ligand displacement | – | radioligand | – | > 10000
CC[C@H](NC(=O)[C@H](CS(=O)(=O)CC1CC1)N[C@@H](c1ccc(F)cc1)C(F)(F)F)C(=O)C(=O)NC1CC1 | Cathepsin S (CTSS, Homo sapiens, UniProt P25774) | enzyme activity | inhibitor | fluorescence | with preincubation | 0.13
